Measured values from ChEMBL document CHEMBL4196116, “3-Aryl-1,2,4-oxadiazole Derivatives Active Against Human Rhinovirus” (ACS Med Chem Lett, 2018).

Columns and labels:
[1] = Cytotoxicity against human H1HeLa cells assessed as reduction in cell viability after 3 days by MTT assay; type: cell-based, H1-HeLa
[2] = system: rhinovirus B14; assay: Antiviral activity against Human rhinovirus B14 infected in human H1HeLa cells assessed as inhibition of viral replication after 3 days by MTT assay; type: functional, organism-based; details: Rhinovirus B, H1-HeLa, 72 h
In short: (§1)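 Anti-rhinovirus EC50 against hRV-B14, -A21 and -A71 determined in H1HeLa cells. Read-out is MTT cell viability. EC50 is the concentration that inhibits viral replication by 50%. Pleconaril serves as reference.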

[3] = system: rhinovirus A21; assay: Antiviral activity against Human rhinovirus A21 infected in human H1HeLa cells assessed as inhibition of viral replication after 3 days by MTT assay; type: functional, organism-based; details: Rhinovirus A, H1-HeLa, 72 h; in short: as §1
[4] = Antiviral activity against Human rhinovirus A71 infected in human H1HeLa cells assessed as inhibition of viral replication after 3 days by MTT assay; type: functional, cell-based; details: Rhinovirus A, H1-HeLa, 72 h; in short: as §1
[5] = Cmax in Sprague-Dawley rat at 10 mg/kg, po by LC/MS/MS analysis; type: ADME, organism-based; parameters: dose 10 mg/kg, route oral; details: in vivo
In short: (§2)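 Male Sprague–Dawley rats, n = 3, given 5 mg·kg–1 intravenously or 10 mg·kg–1 orally. Plasma deproteinized in acetonitrile and assayed by LC–MS/MS. Parameters derived from concentration–time data by noncompartmental analysis. Values reported as mean ± standard deviation.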

[6] = Metabolic stability in rat liver microsomes assessed as parent compound remaining at 1 uM after 30 mins in presence of NADPH by LC/MS/MS analysis; type: ADME, microsome; details: read-out: Stability
In short: (§3)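 Phase I metabolic stability in rat or human liver microsomes, reported as % parent remaining after 30 min. Buspirone serves as reference. Values are mean ± SD of at least three independent experiments.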

[7] = Metabolic stability in human liver microsomes assessed as parent compound remaining at 1 uM after 30 mins in presence of NADPH by LC/MS/MS analysis; type: ADME, microsome; details: read-out: Stability; in short: as §3
[8] = Terminal half life in Sprague-Dawley rat at 5 mg/kg, iv by LC/MS/MS analysis; type: ADME, organism-based; details: in vivo, read-out: beta t1/2 (converted); in short: as §2
[9] = AUCt in Sprague-Dawley rat at 5 mg/kg, iv by LC/MS/MS analysis; type: ADME, organism-based; details: in vivo; in short: as §2
[10] = AUC (infinity) in Sprague-Dawley rat at 5 mg/kg, iv by LC/MS/MS analysis; type: ADME, organism-based; parameters: dose 5 mg/kg, route intravenous, time infinity; details: in vivo; in short: as §2
[11] = Clearance in Sprague-Dawley rat at 5 mg/kg, iv by LC/MS/MS analysis; type: ADME, organism-based; details: in vivo; in short: as §2
[12] = Volume of distribution at steady state in Sprague-Dawley rat at 5 mg/kg, iv by LC/MS/MS analysis; type: ADME, organism-based; details: in vivo, read-out: Vdss; in short: as §2
[13] = Tmax in Sprague-Dawley rat at 10 mg/kg, po by LC/MS/MS analysis; type: ADME, organism-based; details: in vivo; in short: as §2
[14] = Terminal half life in Sprague-Dawley rat at 10 mg/kg, po by LC/MS/MS analysis; type: ADME, organism-based; details: in vivo, read-out: beta t1/2 (converted); in short: as §2
[15] = AUCt in Sprague-Dawley rat at 10 mg/kg, po by LC/MS/MS analysis; type: ADME, organism-based; details: in vivo; in short: as §2
[16] = AUC (infinity) in Sprague-Dawley rat at 10 mg/kg, po by LC/MS/MS analysis; type: ADME, organism-based; parameters: dose 10 mg/kg, time infinity, route oral; details: in vivo; in short: as §2
[17] = Oral bioavailability in Sprague-Dawley rat at 10 mg/kg by LC/MS/MS analysis; type: ADME, organism-based; details: in vivo; in short: as §2

Compound | CC50 at 72 h [1] [nM] | EC50 [2] [nM] | EC50 [3] [nM] | EC50 [4] [nM] | also measured
CNC(=O)c1cc(Oc2cccc(-c3noc(COC)n3)c2)ccn1 | > 100000 | > 100000 | 40300 | 2000 | –
CNC(=O)c1cc(Oc2ccc(-c3noc(C(C)C)n3)c(C)c2)ccn1 | 30500 | 66 | 22 | 3.7 | Cmax [5]: 3900 ng/mL; remaining at 0.5 h, 1 µM [6]: 59.6%; remaining at 0.5 h, 1 µM [7]: 40.7%; half-life [8]: 4.6 h; AUC(0-t) [9]: 31300 ng·h/mL; AUC(0-inf) [10]: 31800 ng·h/mL; clearance [11]: 2.63 mL/min/kg; Vd [12]: 0.611 L/kg; Tmax [13]: 2.7 h; half-life [14]: 3.2 h; AUC(0-t) [15]: 17400 ng·h/mL; AUC(0-inf) [16]: 17400 ng·h/mL; bioavailability [17]: 27.8%
CNC(=O)c1cc(Oc2ccc(-c3noc(COC)n3)cc2)ccn1 | 63400 | 8300 | 2100 | 1700 | –
CCc1nc(-c2ccc(Oc3ccnc(C(=O)NC)c3)cc2)no1 | 43700 | 1100 | 130 | 31 | –
CNC(=O)c1cc(Oc2ccc(-c3noc(C(C)C)n3)nc2)ccn1 | > 100000 | 11500 | 39100 | 6700 | –
CCc1nc(-c2ccc(Oc3ccnc(C(=O)NC)c3)c(C)c2)no1 | 25200 | 390 | 230 | 3.9 | –
CNC(=O)c1cc(Oc2cccc(-c3noc(CC(C)C)n3)c2)ccn1 | 19100 | > 19100 | 2700 | 370 | –
CNC(=O)c1cc(Oc2ccc3c(C)c(-c4noc(C(F)(F)F)n4)sc3c2)ccn1 | > 100000 | 2000 | 990 | 300 | –
CNC(=O)c1cc(Oc2ccc(-c3noc(C4CC4)n3)cc2)ccn1 | 32300 | 520 | 400 | 50 | –
CCc1nc(-c2sc3cc(Oc4ccnc(C(=O)NC)c4)ccc3c2C)no1 | 5200 | 430 | 77 | 14 | –
CNC(=O)c1cc(Oc2ccc3cc(-c4noc(C)n4)ccc3c2)ccn1 | 6900 | 1700 | 110 | 8.4 | –
O=C1CC2(CCCC2)CC(=O)N1CCCCN1CCN(c2ncccn2)CC1 [BUSPIRONE] | – | – | – | – | remaining at 0.5 h, 1 µM [6]: 0.1%; remaining at 0.5 h, 1 µM [7]: 3.5%
CNC(=O)c1cc(Oc2c(C)cc(-c3noc(C(C)C)n3)cc2C)ccn1 | 7400 | 300 | 69 | 11 | remaining at 0.5 h, 1 µM [6]: 37.1%; remaining at 0.5 h, 1 µM [7]: 61.1%
Cc1cc(CCCOc2c(C)cc(-c3noc(C(F)(F)F)n3)cc2C)on1 [PLECONARIL] | – | 92 | – | 9.4 | –
Cc1cc(-c2noc(C(C)C)n2)cc(C)c1Oc1ccnc(C(=O)N(C)C)c1 | 1800 | > 1800 | > 1800 | > 1800 | –
CNC(=O)c1cc(Oc2ccc(-c3noc(CC(C)C)n3)cc2)ccn1 | 23400 | > 23400 | 2200 | 340 | –
CNC(=O)c1cc(Oc2ccc(-c3noc(C(C)C)n3)cc2C)ccn1 | 8900 | 73 | 29 | 2.5 | remaining at 0.5 h, 1 µM [6]: 35.1%; remaining at 0.5 h, 1 µM [7]: 9.9%
CNC(=O)c1cc(Oc2ccc(-c3noc(C)n3)cc2)ccn1 | > 100000 | 33700 | 8700 | 1600 | –
CNC(=O)c1cc(Oc2ccc(-c3noc(C(F)(F)F)n3)cc2)ccn1 | 35000 | 9300 | > 35000 | 1600 | –
CNC(=O)c1cc(Oc2ccc3c(C)c(-c4noc(C)n4)sc3c2)ccn1 | > 100000 | 650 | 59 | 61 | –
CNC(=O)c1cc(Oc2ccc(-c3noc(C4CC4)n3)cc2C)ccn1 | 20000 | 340 | 400 | 12 | –
CNC(=O)c1cc(Oc2ccc3c(C)c(-c4noc(C(C)C)n4)sc3c2)ccn1 | 5500 | 73 | 300 | 13 | remaining at 0.5 h, 1 µM [6]: 99.2%; remaining at 0.5 h, 1 µM [7]: 69.8%
CNC(=O)c1cc(Oc2ccc3c(C)c(-c4noc(C5CC5)n4)sc3c2)ccn1 | 6800 | 470 | 60 | 31 | –
CNC(=O)c1cc(Oc2ccc3c(C)c(C(=O)OC(C)C)sc3c2)ccn1 | – | – | – | – | remaining at 0.5 h, 1 µM [6]: 1%; remaining at 0.5 h, 1 µM [7]: 42.7%
Cc1cc(-c2noc(C(C)C)n2)ccc1Oc1ccnc(C(=O)N(C)C)c1 | 1400 | 490 | > 1400 | > 1400 | –
CC(C)c1nc(-c2ccc(Oc3ccnc(C(=O)N(C)C)c3)cc2)no1 | 9000 | 280 | > 9000 | > 9000 | –
CNC(=O)c1cc(Oc2ccc(-c3noc(C(C)C)n3)cc2)ccn1 | 16100 | 73 | 380 | 34 | –
CNC(=O)c1cc(Oc2cccc(-c3noc(C(C)C)n3)c2)ccn1 | 54200 | 12800 | 2100 | 150 | –
